Laboratory results as given in ChEMBL document CHEMBL1138053, “Design, synthesis, and structure-activity relationships of thieno[2,3-b]pyridin-4-one derivatives as a novel class of potent, orally active, non-peptide luteinizing hormone-releasing hormone receptor antagonists” (J Med Chem, 2006).

Molecular target: T1, Gonadotropin-releasing hormone receptor (Homo sapiens, UniProt P30968)
T1 sequence (P30968 whole entry): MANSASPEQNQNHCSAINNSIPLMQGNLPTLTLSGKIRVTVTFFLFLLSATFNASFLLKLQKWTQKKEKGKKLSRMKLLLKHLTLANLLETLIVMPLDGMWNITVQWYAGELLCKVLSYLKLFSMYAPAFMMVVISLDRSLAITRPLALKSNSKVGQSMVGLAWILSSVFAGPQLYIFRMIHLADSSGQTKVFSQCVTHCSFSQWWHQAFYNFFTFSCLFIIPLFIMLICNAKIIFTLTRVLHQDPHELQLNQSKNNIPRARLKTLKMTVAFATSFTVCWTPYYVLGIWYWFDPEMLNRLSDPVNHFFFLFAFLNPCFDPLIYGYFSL
Experiment: Inhibition of [125I]leuprorelin binding to human recombinant LHRH receptor expressed in CHO cells
Format: cell-based
Details: not given

Compared with `CC(C)C(=O)Nc1ccc(-c2sc3c(c2CN(C)Cc2ccccc2)c(=O)c(C(=O)c2ccccc2)cn3Cc2c(F)cccc2F)cc1`, `CCC(=O)c1cn(Cc2c(F)cccc2F)c2sc(-c3ccc(NC(=O)C(C)C)cc3)c(CN(C)Cc3ccccc3)c2c1=O` is 4-fold higher in IC50: 0.1 nM for the first, 0.4 nM for the second.

Going from `CC(C)C(=O)c1cn(Cc2c(F)cccc2F)c2sc(-c3ccc(NC(=O)CN)cc3)c(CN(C)Cc3ccccc3)c2c1=O` to `CC(C)C(=O)c1cn(Cc2c(F)cccc2F)c2sc(-c3ccc(NC(=O)CO)cc3)c(CN(C)Cc3ccccc3)c2c1=O`, the IC50 falls from 9 nM to 0.2 nM (45-fold). The second is the more potent here.

First: CCOC(=O)c1cn(C)c2sc(-c3ccc(OC)cc3)c(CN(C)Cc3ccccc3)c2c1=O
Second: CCOC(=O)c1cn(Cc2ccccc2)c2sc(-c3ccc(OC)cc3)c(CN(C)Cc3ccccc3)c2c1=O
The IC50 of the first is 25-fold higher: 5000 nM for the first, 200 nM for the second.

Going from `CCOC(=O)c1cn(Cc2ccccc2F)c2sc(-c3ccc(NC(C)=O)cc3)c(CN(C)Cc3ccccc3)c2c1=O` to `CCOC(=O)c1cn(Cc2ccccc2F)c2sc(-c3ccc(NC(=O)CC)cc3)c(CN(C)Cc3ccccc3)c2c1=O`, the IC50 falls from 2 nM to 0.4 nM (5-fold). The second is the more potent here.

`CC(C)C(=O)c1cn(Cc2c(F)cccc2F)c2sc(-c3ccc(NC(=O)C(C)(C)O)cc3)c(CN(C)Cc3ccccc3)c2c1=O` and `CC(C)C(=O)Nc1ccc(-c2sc3c(c2CN(C)Cc2ccccc2)c(=O)c(C(=O)C(C)C)cn3Cc2c(F)cccc2F)cc1` are the same in IC50: 0.2 nM for the first, 0.2 nM for the second.

`CCOC(=O)c1cn(Cc2ccc(OC)cc2)c2sc(-c3ccc(OC)cc3)c(CN(C)Cc3ccccc3)c2c1=O` and `CCOC(=O)c1cn(Cc2ccc(F)cc2)c2sc(-c3ccc(OC)cc3)c(CN(C)Cc3ccccc3)c2c1=O` are within 1.5-fold of each other in IC50: 300 nM for the first, 400 nM for the second.

First: CCOC(=O)c1cn(Cc2ccccc2F)c2sc(-c3ccc(N(C)C(=O)NC)cc3)c(CN(C)Cc3ccccc3)c2c1=O
Second: CCOC(=O)c1cn(Cc2ccccc2F)c2sc(-c3ccc(NC(=O)NC)cc3)c(CN(C)Cc3ccccc3)c2c1=O
The IC50 of the first is 29-fold higher: 2 nM for the first, 0.07 nM for the second. The second is the more potent here.

First: CCOC(=O)c1cn(Cc2ccccc2OC)c2sc(-c3ccccc3)c(CN(C)Cc3ccccc3)c2c1=O
Second: CCOC(=O)c1cn(Cc2ccccc2OC)c2sc(-c3ccccc3OC)c(CN(C)Cc3ccccc3)c2c1=O
The IC50 of the first is 3.5-fold lower: 200 nM for the first, 700 nM for the second.

Compared with `CCOC(=O)c1cn(Cc2c(F)cccc2F)c2sc(-c3ccc(NC(=O)CC)cc3)c(CN(C)Cc3ccccc3)c2c1=O`, `CCOC(=O)c1cn(Cc2c(F)cccc2F)c2sc(-c3ccc(NC(=O)NC)cc3)c(CN(C)Cc3ccccc3)c2c1=O` is 1.7-fold lower in IC50: 0.1 nM for the first, 0.06 nM for the second. The second is the more potent here.

First: CCOC(=O)c1cn(Cc2c(F)cccc2F)c2sc(-c3ccc(NC(=O)C(C)C)cc3)c(CN(C)Cc3ccccc3)c2c1=O
Second: CCC(=O)Nc1ccc(-c2sc3c(c2CN(C)Cc2ccccc2)c(=O)c(C(=O)NC(C)C)cn3Cc2c(F)cccc2F)cc1
The IC50 of the first is 40-fold lower: 0.2 nM for the first, 8 nM for the second. The first is the more potent here.

First: CCOC(=O)c1cn(Cc2ccccc2OC)c2sc(-c3ccc(OC)cc3)c(CNCc3ccccc3)c2c1=O
Second: CCOC(=O)c1cn(Cc2ccccc2OC)c2sc(-c3ccc(OC)cc3)c(CN(CC)Cc3ccccc3)c2c1=O
The IC50 of the first is 6.7-fold higher: 2000 nM for the first, 300 nM for the second. The second is the more potent here.

Compared with `CCOC(=O)c1cn(Cc2ccccc2)c2sc(-c3ccc(NC(=O)C(C)C)cc3)c(CN(C)Cc3ccccc3)c2c1=O`, `CCOC(=O)c1cn(Cc2ccccc2F)c2sc(-c3ccc(NC(=O)c4ccccc4)cc3)c(CN(C)Cc3ccccc3)c2c1=O` is 1.7-fold higher in IC50: 0.6 nM for the first, 1 nM for the second. The first is the more potent here.

Compared with `CCOC(=O)c1cn(Cc2ccccc2[N+](=O)[O-])c2sc(-c3ccc(OC)cc3)c(CN(C)Cc3ccccc3)c2c1=O`, `CCOC(=O)c1cn(Cc2ccccc2F)c2sc(-c3ccc(OC)cc3)c(CN(C)Cc3ccccc3)c2c1=O` is 3.3-fold lower in IC50: 100 nM for the first, 30 nM for the second.

Going from `CCOC(=O)c1cnc2sc(-c3ccc(OC)cc3)c(CN(C)Cc3ccccc3)c2c1O` to `CCOC(=O)c1cn(Cc2cccc(F)c2)c2sc(-c3ccc(OC)cc3)c(CN(C)Cc3ccccc3)c2c1=O`, the IC50 falls from over 20000 nM to 300 nM. The second is the more potent here.

Going from `CCOC(=O)c1cn(Cc2ccccc2OC)c2sc(-c3ccc(OC)cc3)c(CN(Cc3ccccc3)C(C)=O)c2c1=O` to `CCOC(=O)c1cn(Cc2ccccc2C#N)c2sc(-c3ccc(OC)cc3)c(CN(C)Cc3ccccc3)c2c1=O`, the IC50 falls from 7000 nM to 100 nM (70-fold). The second is the more potent here.

`CCOC(=O)c1cn(Cc2ccccc2)c2sc(-c3cccc(OC)c3)c(CN(C)Cc3ccccc3)c2c1=O` and `CCOC(=O)c1cn(Cc2cccc(OC)c2)c2sc(-c3ccc(OC)cc3)c(CN(C)Cc3ccccc3)c2c1=O` are within 1.5-fold of each other in IC50: 500 nM for the first, 400 nM for the second.

`CCOC(=O)c1cn(Cc2ccccc2F)c2sc(-c3ccc(NC(=O)Nc4ccccc4)cc3)c(CN(C)Cc3ccccc3)c2c1=O` and `CCOC(=O)c1cn(Cc2ccccc2F)c2sc(-c3ccc(N)cc3)c(CN(C)Cc3ccccc3)c2c1=O` are within 1.5-fold of each other in IC50: 30 nM for the first, 40 nM for the second.

Going from `CCOC(=O)c1cn(Cc2ccccc2OC)c2sc(-c3ccc(OC)cc3)c(CN(C)C)c2c1=O` to `CCOC(=O)c1cn(Cc2ccccc2OC)c2sc(-c3ccc(OC)cc3)c(C)c2c1=O`, the IC50 rises from 500 nM to 10000 nM (20-fold). The first is the more potent here.

`CC(C)C(=O)c1cn(Cc2c(F)cccc2F)c2sc(-c3ccc(NC(=O)C4(O)CC4)cc3)c(CN(C)Cc3ccccc3)c2c1=O` and `CNC(=O)Nc1ccc(-c2sc3c(c2CN(C)Cc2ccccc2)c(=O)c(C(=O)C(C)C)cn3Cc2c(F)cccc2F)cc1` are the same in IC50: 0.1 nM for the first, 0.1 nM for the second.

In the case of `CC(C)C(=O)Nc1ccc(-c2sc3c(c2CN(C)Cc2ccccc2)c(=O)c(C(O)C(C)C)cn3Cc2c(F)cccc2F)cc1` (stereo unspecified), the IC50 is reported as 0.4 nM.

Same assay, conditions: cho

`CCOC(=O)c1cn(Cc2ccccc2F)c2sc(-c3ccc(OC)cc3)c(CN(C)Cc3ccccc3)c2c1=O` showed an IC50 of 30 nM.

Molecular target: T2, Gonadotropin-releasing hormone receptor (Rattus norvegicus, UniProt P30969)
T2 sequence (P30969 whole entry): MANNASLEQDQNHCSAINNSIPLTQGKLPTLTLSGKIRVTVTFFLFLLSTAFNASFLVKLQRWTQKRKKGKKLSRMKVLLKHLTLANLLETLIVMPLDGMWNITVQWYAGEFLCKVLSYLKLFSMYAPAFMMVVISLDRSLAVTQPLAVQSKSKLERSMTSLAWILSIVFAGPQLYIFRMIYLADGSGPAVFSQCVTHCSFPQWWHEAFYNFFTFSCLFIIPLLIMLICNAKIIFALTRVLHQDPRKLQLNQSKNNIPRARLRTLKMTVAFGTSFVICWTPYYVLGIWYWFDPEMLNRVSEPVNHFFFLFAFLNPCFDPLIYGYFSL
Experiment: Inhibition of [125I]leuprorelin binding to rat anterior pituitary LHRH receptor
Details: not given

`CC(C)C(=O)c1cn(Cc2c(F)cccc2F)c2sc(-c3ccc(NC(=O)C4(O)CC4)cc3)c(CN(C)Cc3ccccc3)c2c1=O` and `CNC(=O)Nc1ccc(-c2sc3c(c2CN(C)Cc2ccccc2)c(=O)c(C(=O)C(C)C)cn3Cc2c(F)cccc2F)cc1` are within 1.5-fold of each other in IC50: 150 nM for the first, 200 nM for the second.

Molecular target: T1, Gonadotropin-releasing hormone receptor
Experiment: Inhibition of LHRH-stimulated arachidonic acid release in CHO cells expressing human LHRH receptor
Format: functional, cell-based
Details: not given
Outline: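 CHO cells stably expressing human or monkey LHRH receptor, seeded at 4 × 10⁴ cells/well and cultured 1 day, then labelled 1 day with [³H]arachidonic acid (11 kBq/well). Washed in DMEM with 20 mM HEPES and 0.2% BSA, preincubated with compound 60 min at 37 °C, then stimulated with LHRH (1 nM) for 40 min at 37 °C.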

`CC(C)C(=O)c1cn(Cc2c(F)cccc2F)c2sc(-c3ccc(NC(=O)C4(O)CC4)cc3)c(CN(C)Cc3ccccc3)c2c1=O` and `CNC(=O)Nc1ccc(-c2sc3c(c2CN(C)Cc2ccccc2)c(=O)c(C(=O)C(C)C)cn3Cc2c(F)cccc2F)cc1` are within 1.5-fold of each other in IC50: 0.1 nM for the first, 0.07 nM for the second.

System: not listed separately
Experiment: Distribution coefficient, log D of the compound
Details: octanol/water

For `CC(C)C(=O)Nc1ccc(-c2sc3c(c2CN(C)Cc2ccccc2)c(=O)c(C(=O)C(C)C)cn3Cc2c(F)cccc2F)cc1`, the logD was 6.33.

Molecular target: T3, Gonadotropin-releasing hormone receptor (Homo sapiens) (UniProt P30968)
T3 sequence (whole entry): T1 sequence (P30968 whole entry)
Experiment: Inhibition of [125I]leuprorelin binding to human recombinant LHRH receptor at 20 uM
Details: not given
Outline: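 Membranes (0.2 mg/mL) from CHO cells stably expressing cloned human LHRH receptor, incubated 60 min at 25 °C with [125I]leuprorelin and test compound in Tris buffer pH 7.5 containing EDTA, BSA, NaN3 and protease inhibitors. Bound ligand separated by filtration on PEI-coated glass-fibre filters. Nonspecific binding taken with 1 µM unlabelled leuprorelin.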

With `CCOC(=O)c1cn(Cc2ccccc2OC)c2sc(-c3ccc(OC)cc3)c(CNc3ccccc3)c2c1=O` the inhibition was 42%.
